Reference: PMC6558985 (Nature chemical biology, 2019)
Numbering of substitutions follows the chain as printed.

Experiments:
Dm-spastin WT = target: T1, Dm-spastin WT (Drosophila melanogaster, UniProt Q8I0P1, DEL311-372); assay: Steady-state ATPase activity, NADH-coupled assay, Dm-spastin wildtype; type: biochemical, D. melanogaster
T1 sequence (Q8I0P1 with tags, fused parts or gaps DEL311-372 limits assumed): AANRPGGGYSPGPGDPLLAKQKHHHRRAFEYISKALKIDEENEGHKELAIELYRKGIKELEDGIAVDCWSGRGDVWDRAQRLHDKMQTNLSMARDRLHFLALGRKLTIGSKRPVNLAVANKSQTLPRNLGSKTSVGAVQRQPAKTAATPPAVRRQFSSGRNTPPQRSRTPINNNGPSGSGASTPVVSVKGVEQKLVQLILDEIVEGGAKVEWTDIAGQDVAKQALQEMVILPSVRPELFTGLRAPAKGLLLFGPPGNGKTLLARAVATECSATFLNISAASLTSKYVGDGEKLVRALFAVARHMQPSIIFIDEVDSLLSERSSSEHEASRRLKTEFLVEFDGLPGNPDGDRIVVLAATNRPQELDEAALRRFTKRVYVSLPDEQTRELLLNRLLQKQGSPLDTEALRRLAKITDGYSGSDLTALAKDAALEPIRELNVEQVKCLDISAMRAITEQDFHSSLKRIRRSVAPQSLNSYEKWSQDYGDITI
Procedure, shortened: (§1)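 Recombinant Dm-spastin, wildtype or point mutants, assayed by steady-state ATPase with NADH-coupled read-out at 0.5 mM MgATP over a test-compound concentration series. Data were fit to a sigmoidal dose-response equation to give IC50, average ± s.d., n = 3. Separately, rates across ATP concentrations were fit to a cooperative Michaelis-Menten equation for kcat and K1/2.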

Dm-spastin = target: T2, Dm-spastin (Drosophila melanogaster, UniProt Q8I0P1, DEL311-372); assay: In vitro microtubule-severing assay; type: biochemical, D. melanogaster; conditions: 2 µM inhibitor, 0.5 mM MgATP, 15 nM Dm-spastin
T2 sequence (Q8I0P1 with tags, fused parts or gaps DEL311-372 limits assumed): T1 sequence (Q8I0P1 with tags, fused parts or gaps DEL311-372 limits assumed)

Dm-spastin N527C = target: T3, Dm-spastin N527C (Drosophila melanogaster, UniProt Q8I0P1, DEL311-372/N527C); assay: Steady-state ATPase activity, NADH-coupled assay, Dm-spastin N527C; type: biochemical, D. melanogaster
T3 sequence (Q8I0P1 with tags, fused parts or gaps DEL311-372/N527C limits assumed): T1 sequence (Q8I0P1 with tags, fused parts or gaps DEL311-372 limits assumed) with N257C
Procedure, shortened: as §1

Dm-spastin Q488V = target: T4, Dm-spastin Q488V (Drosophila melanogaster, UniProt Q8I0P1, DEL311-372/Q488V); assay: Steady-state ATPase activity, NADH-coupled assay, Dm-spastin Q488V; type: biochemical, D. melanogaster
T4 sequence (Q8I0P1 with tags, fused parts or gaps DEL311-372/Q488V limits assumed): T1 sequence (Q8I0P1 with tags, fused parts or gaps DEL311-372 limits assumed) with Q218V
Procedure, shortened: as §1

Dm-spastin N527T = target: T5, Dm-spastin N527T (Drosophila melanogaster, UniProt Q8I0P1, DEL311-372/N527T); assay: Steady-state ATPase activity, NADH-coupled assay, Dm-spastin N527T; type: biochemical, D. melanogaster
T5 sequence (Q8I0P1 with tags, fused parts or gaps DEL311-372/N527T limits assumed): T1 sequence (Q8I0P1 with tags, fused parts or gaps DEL311-372 limits assumed) with N257T
Procedure, shortened: as §1

Dm-spastin T692A = target: T6, Dm-spastin T692A (Drosophila melanogaster, UniProt Q8I0P1, DEL311-372/T692A); assay: Steady-state ATPase activity, NADH-coupled assay, Dm-spastin T692A; type: biochemical, D. melanogaster
T6 sequence (Q8I0P1 with tags, fused parts or gaps DEL311-372/T692A limits assumed): T1 sequence (Q8I0P1 with tags, fused parts or gaps DEL311-372 limits assumed) with T422A
Procedure, shortened: as §1

Dm-spastin S689A = target: T7, Dm-spastin S689A (Drosophila melanogaster, UniProt Q8I0P1, DEL311-372/S689A); assay: Steady-state ATPase activity, NADH-coupled assay, Dm-spastin S689A; type: biochemical, D. melanogaster
T7 sequence (Q8I0P1 with tags, fused parts or gaps DEL311-372/S689A limits assumed): T1 sequence (Q8I0P1 with tags, fused parts or gaps DEL311-372 limits assumed) with S419A
Procedure, shortened: as §1

Hs-FIGL1 = target: T8, Hs-FIGL1 (Homo sapiens, UniProt Q6PIW4); assay: Steady-state ATPase activity, NADH-coupled assay, Hs-FIGL1; type: biochemical; conditions: 10 µM compound, 0.5 mM MgATP
T8 sequence (Q6PIW4 288-674): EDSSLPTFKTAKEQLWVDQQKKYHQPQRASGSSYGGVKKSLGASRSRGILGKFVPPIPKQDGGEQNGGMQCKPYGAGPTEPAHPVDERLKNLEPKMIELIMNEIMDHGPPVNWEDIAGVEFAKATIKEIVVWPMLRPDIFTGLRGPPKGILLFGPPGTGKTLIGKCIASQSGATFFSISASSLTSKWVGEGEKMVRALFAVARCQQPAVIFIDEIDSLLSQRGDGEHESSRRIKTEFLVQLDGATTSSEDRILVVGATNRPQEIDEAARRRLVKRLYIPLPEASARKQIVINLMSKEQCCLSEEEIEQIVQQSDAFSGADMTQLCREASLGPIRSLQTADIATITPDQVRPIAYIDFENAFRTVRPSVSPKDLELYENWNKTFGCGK
Procedure, shortened: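 Recombinant AAA protein constructs assayed by steady-state ATPase with NADH-coupled read-out at 0.5 mM MgATP, with test compound at 2 µM or 10 µM. Activity is reported as percent of steady-state ATPase activity, average ± s.d., n = 3.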

[1] = test system: Dm-spastin, Hs-FIGL1, Hs-PCH2, Mm-VCP, Xl-katanin; assay: Screen of selected kinase inhibitors against five AAA proteins; type: biochemical; conditions: 10 µM compound, 0.5 mM ATP
Procedure, shortened: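 Five recombinant AAA proteins (Dm-spastin, Hs-FIGL1, Hs-PCH2, Mm-VCP, Xl-katanin) were screened for ATPase activity with each test compound at 10 µM and 0.5 mM MgATP. Activity is expressed as percent of the DMSO control, average of n = 2, binned in 10% steps.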

Hs-spastin = target: T9, Hs-spastin (Homo sapiens, UniProt Q9UBP0); assay: Steady-state ATPase activity, NADH-coupled assay, Hs-spastin wildtype; type: biochemical
T9 sequence (Q9UBP0 229-616): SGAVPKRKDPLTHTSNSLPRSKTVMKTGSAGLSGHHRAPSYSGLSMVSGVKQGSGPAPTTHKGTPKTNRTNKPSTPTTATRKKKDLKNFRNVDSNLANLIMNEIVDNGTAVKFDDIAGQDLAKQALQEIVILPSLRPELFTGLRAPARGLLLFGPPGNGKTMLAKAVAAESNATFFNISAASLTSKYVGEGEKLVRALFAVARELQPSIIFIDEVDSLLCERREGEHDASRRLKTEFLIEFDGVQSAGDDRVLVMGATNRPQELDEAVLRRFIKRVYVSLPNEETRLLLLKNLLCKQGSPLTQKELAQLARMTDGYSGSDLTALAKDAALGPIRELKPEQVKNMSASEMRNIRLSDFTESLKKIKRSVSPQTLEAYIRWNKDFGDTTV
Procedure, shortened: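 Recombinant human spastin purified from E. coli. Steady-state ATPase inhibition was measured over a test-compound concentration series at 1 mM ATP. IC50 reported as average ± s.d., n = 3.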

SMILES: C[C@@H]1CNCCN1c1nc(Nc2cc(C(C)(C)C)[nH]n2)c2ccccc2n1 [compound 5, (R)-N-(5-(tert-butyl)-1H-pyrazol-3-yl)-2-(2-methyl-piperazin-1-yl)quinazolin-4-amine]
- IC50 (Dm-spastin WT): 106 ± 35 nM
- potency on Dm-spastin ATPase relative to compound 4 (more potent) (Dm-spastin WT; 0.5 mM MgATP): ~ 10 fold
- Dm-spastin dependent microtubule-severing (Dm-spastin): blocked

SMILES: CN1CCN(c2nc(Nc3cc(-c4ccccc4)[nH]n3)c3ccccc3n2)CC1 [compound 4, 2-(4-methylpiperazin-1-yl)-N-(5-phenyl-1H-pyrazol-3-yl)quinazolin-4-amine]
- IC50 (Dm-spastin N527C): 2900 ± 500 nM
- reduction of potency by N527C mutation relative to Dm-spastin WT (Dm-spastin N527C; P-loop mutation): ~ 3 fold
- IC50 (Dm-spastin Q488V): ~12500 nM
- IC50 (Dm-spastin N527T): > 30000 nM
- IC50 (Dm-spastin WT): 1000 ± 600 nM
- selectivity for Dm-spastin over four other AAA proteins (Dm-spastin WT; 2 µM (Fig. 2 legend; text says 10 µM), 0.5 mM MgATP): increased selectivity for Dm-spastin
- effect on K1/2 of Dm-spastin across a range of ATP concentrations (Dm-spastin WT; MgATP 0.027 to 3 mM): increases in K1/2 at higher compound concentrations
- effect on kcat of Dm-spastin across a range of ATP concentrations (Dm-spastin WT; MgATP 0.027 to 3 mM): not substantial changes in kcat
- IC50 (Dm-spastin T692A): 1500 ± 400 nM
- reduction of potency by T692A mutation relative to Dm-spastin WT (Dm-spastin T692A; sensor-II mutation): ~ 2 fold
- IC50 (Dm-spastin S689A): 900 ± 200 nM
- change of potency by S689A mutation relative to Dm-spastin WT (Dm-spastin S689A; sensor-II mutation): no substantial difference

SMILES: N#CCc1ccc(Nc2nc(Nc3cc(C4CC4)[nH]n3)c3ccccc3n2)cc1 [compound 1, 2-(4-((4-((5-cyclopropyl-1H-pyrazol-3-yl)amino)quinazolin-2-yl)amino)phenyl)acetonitrile, reference compound]
- inhibition of Hs-FIGL1 ATPase activity (Hs-FIGL1): also inhibited Hs-FIGL1
- inhibition of the ATPase activity of Dm-spastin (Dm-spastin WT; 10 µM compound, 0.5 mM MgATP): substantially inhibited
- potency of Dm-spastin inhibition (dose-dependent analysis) (Dm-spastin WT; 0.5 mM MgATP, IC50 not determined): micromolar range
- inhibition of ATPase activity of at least one of five AAA proteins [1]: > 50%

SMILES: C[C@@H]1CNCCN1c1nc(Nc2cc(C(C)(C)C)[nH]n2)c2cc[nH]c2n1 [compound 6, (R)-N-(5-(tert-butyl)-1H-pyrazol-3-yl)-2-(2-methylpiperazin-1-yl)-7H-pyrrolo[2,3-d]pyrimidin-4-amine]
- IC50 (Hs-spastin): 132 ± 55 nM
- improved potency on Hs-spastin with respect to compound 5 (Hs-spastin; 1 mM ATP): ~ 30 fold
